According to ChEMBL document CHEMBL1165943, “Design and synthesis of new anticancer pyrimidines with multiple-kinase inhibitory effect” (Bioorg Med Chem, 2010):

Key:
Type in all cases: functional
K562 = test: Cytotoxicity against human K562 cells assessed as cell growth at 10 uM; settings: Homo sapiens, K562; read-out: Activity
Method in brief: (§1)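 Single-dose screen at 10 μM across the 60-cell-line panel. Cells grown in RPMI 1640 with 5% FBS and 2 mM L-glutamine, seeded at 5,000–40,000 cells/well according to doubling time, and treated 24 h later. Exposure lasted 48 h at 37 °C, 5% CO₂. Adherent cells were fixed with cold TCA, suspension cells were fixed settled, and both were stained with SRB and read at 515 nm. Growth % was recorded, with inhibition % = 100 − growth %.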

EKVX = test: Cytotoxicity against human EKVX cells assessed as cell growth at 10 uM; settings: Homo sapiens, EKVX; read-out: Activity
Method in brief: (§2)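 Single-concentration screen at 10 μM across the 60-cell-line panel (nine tissue types); growth percentage recorded per cell line, with inhibition taken as 100 minus growth percentage.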

HOP-62 = test: Cytotoxicity against human HOP62 cells assessed as cell growth at 10 uM; settings: Homo sapiens, HOP-62; read-out: Activity; method in brief: as §2
NCI-H226 = test: Cytotoxicity against human NCI-H226 cells assessed as cell growth at 10 uM; settings: Homo sapiens, NCI-H226; read-out: Activity; method in brief: as §1
NCI-H23 = test: Cytotoxicity against human NCI-H23 cells assessed as cell growth at 10 uM; settings: Homo sapiens, NCI-H23; read-out: Activity; method in brief: as §1
NCI-H322M = test: Cytotoxicity against human NCI-H322M cells assessed as cell growth at 10 uM; settings: Homo sapiens, NCI-H322M; read-out: Activity; method in brief: as §1
NCI-H460 = test: Cytotoxicity against human NCI-H460 cells assessed as cell growth at 10 uM; settings: Homo sapiens, NCI-H460; read-out: Activity; method in brief: as §1
COLO 205 = test: Cytotoxicity against human COLO205 cells assessed as cell growth at 10 uM; settings: Homo sapiens, COLO 205; read-out: Activity; method in brief: as §2
HCC 2998 = test: Cytotoxicity against human HCC2998 cells assessed as cell growth at 10 uM; settings: Homo sapiens, HCC 2998; read-out: Activity; method in brief: as §2
HCT-116 = test: Cytotoxicity against human HCT116 cells assessed as cell growth at 10 uM; settings: Homo sapiens, HCT-116; read-out: Activity; method in brief: as §2
HCT-15 = test: Cytotoxicity against human HCT15 cells assessed as cell growth at 10 uM; settings: Homo sapiens, HCT-15; read-out: Activity; method in brief: as §2
HT-29 = test: Cytotoxicity against human HT-29 cells assessed as cell growth at 10 uM; settings: Homo sapiens, HT-29; read-out: Activity; method in brief: as §2
KM12 = test: Cytotoxicity against human KM12 cells assessed as cell growth at 10 uM; settings: Homo sapiens, KM12; read-out: Activity; method in brief: as §1
SW-620 = test: Cytotoxicity against human SW620 cells assessed as cell growth at 10 uM; settings: Homo sapiens, SW-620; read-out: Activity; method in brief: as §1
SF-268 = test: Cytotoxicity against human SF268 cells assessed as cell growth at 10 uM; settings: Homo sapiens, SF-268; read-out: Activity; method in brief: as §1
Malme-3M = test: Cytotoxicity against human MALME-3M cells assessed as cell growth at 10 uM; method in brief: as §1
SK-MEL-2 = test: Cytotoxicity against human SK-MEL-2 cells assessed as cell growth at 10 uM; method in brief: as §1
SK-MEL-5 = test: Cytotoxicity against human SK-MEL-5 cells assessed as cell growth at 10 uM; method in brief: as §1
UACC-257 = test: Cytotoxicity against human UACC257 cells assessed as cell growth at 10 uM; method in brief: as §1
UACC-62 = test: Cytotoxicity against human UACC62 cells assessed as cell growth at 10 uM; method in brief: as §1
IGROV-1 = test: Cytotoxicity against human IGROV1 cells assessed as cell growth at 10 uM; method in brief: as §1
OVCAR-3 = test: Cytotoxicity against human OVCAR-3 cells assessed as cell growth at 10 uM; method in brief: as §1
OVCAR-4 = test: Cytotoxicity against human OVCAR4 cells assessed as cell growth at 10 uM; method in brief: as §1
OVCAR-5 = test: Cytotoxicity against human OVCAR5 cells assessed as cell growth at 10 uM; method in brief: as §1
OVCAR-8 = test: Cytotoxicity against human OVCAR8 cells assessed as cell growth at 10 uM; method in brief: as §1
NCI/ADR-RES = test: Cytotoxicity against human NCI/ADR-RES cells assessed as cell growth at 10 uM; method in brief: as §1
SK-OV-3 = test: Cytotoxicity against human SKOV3 cells assessed as cell growth at 10 uM; method in brief: as §1
786-0 = test: Cytotoxicity against human 786-0 cells assessed as cell growth at 10 uM; method in brief: as §2
A498 = test: Cytotoxicity against human A498 cells assessed as cell growth at 10 uM; method in brief: as §2
TK-10 = test: Cytotoxicity against human TK10 cells assessed as cell growth at 10 uM; method in brief: as §1
UO-31 = test: Cytotoxicity against human UO31 cells assessed as cell growth at 10 uM; method in brief: as §1
PC-3 = test: Cytotoxicity against human PC3 cells assessed as cell growth at 10 uM; method in brief: as §1
MCF7 = test: Cytotoxicity against human MCF7 cells assessed as cell growth at 10 uM; method in brief: as §1
MDA-MB-231 = test: Cytotoxicity against human MDA-MB-231 cells assessed as cell growth at 10 uM; method in brief: as §1
BT-549 = test: Cytotoxicity against human BT549 cells assessed as cell growth at 10 uM; method in brief: as §2
T47D = test: Cytotoxicity against human T47D cells assessed as cell growth at 10 uM; method in brief: as §1
MDA-MB-468 = test: Cytotoxicity against human MDA-MB-468 cells assessed as cell growth at 10 uM; method in brief: as §1
[1] = Growth inhibition of human NCI60 cells at 10 uM after 48 hrs by sulforhodamine B assay relative to control; settings: Homo sapiens, NCI60, 48 h; read-out: GI
Method in brief: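 Single 10 µM dose across the 60-line panel for 48 h, with the same culture, TCA fixation and SRB 515 nm read-out. Inhibition % = 100 − growth %, given as the mean over the 60 cell lines.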

## CC(=O)c1ccccc1-c1ccc(-c2ccnc(NC(=O)Nc3cc(C(F)(F)F)cc(C(F)(F)F)c3)n2)cn1
K562
  growth at 10 µM: 90.8%
EKVX
  growth at 10 µM: 91%
HOP-62
  growth at 10 µM: 95.6%
NCI-H226
  growth at 10 µM: 98.6%
NCI-H23
  growth at 10 µM: 99.8%
NCI-H322M
  growth at 10 µM: 85%
NCI-H460
  growth at 10 µM: 95.9%
COLO 205
  growth at 10 µM: 90.9%
HCC 2998
  growth at 10 µM: 105%
HCT-116
  growth at 10 µM: 69.9%
HCT-15
  growth at 10 µM: 93.2%
HT-29
  growth at 10 µM: 96.3%
KM12
  growth at 10 µM: 93.8%
SW-620
  growth at 10 µM: 81.8%
SF-268
  growth at 10 µM: 94.4%
Malme-3M
  Activity: 105.41%
SK-MEL-2
  Activity: 95.01%
SK-MEL-5
  Activity: 97.2%
UACC-257
  Activity: 92.59%
UACC-62
  Activity: 92.88%
IGROV-1
  Activity: 78.4%
OVCAR-3
  Activity: 126.52%
OVCAR-4
  Activity: -18.53%
OVCAR-5
  Activity: 113.85%
OVCAR-8
  Activity: 83.37%
NCI/ADR-RES
  Activity: 87.74%
SK-OV-3
  Activity: 91.88%
786-0
  Activity: 93.55%
A498
  Activity: 106.93%
TK-10
  Activity: 102.3%
UO-31
  Activity: 76.28%
PC-3
  Activity: 74.12%
MCF7
  Activity: 75.33%
MDA-MB-231
  Activity: 83.21%
BT-549
  Activity: 90.06%
T47D
  Activity: 82.59%
MDA-MB-468
  Activity: 81.95%
[1]
  inhibition of growth at 10 µM: 11.3%

## FC(F)(F)c1cc(Nc2nccc(-c3ccc(Nc4ccccc4)nc3)n2)cc(C(F)(F)F)c1
K562
  growth at 10 µM: 92.9%
EKVX
  growth at 10 µM: 108%
HOP-62
  growth at 10 µM: 94%
NCI-H226
  growth at 10 µM: 98%
NCI-H23
  growth at 10 µM: 98.2%
NCI-H322M
  growth at 10 µM: 96.6%
NCI-H460
  growth at 10 µM: 109%
COLO 205
  growth at 10 µM: 104%
HCC 2998
  growth at 10 µM: 100%
HCT-116
  growth at 10 µM: 108%
HCT-15
  growth at 10 µM: 97.4%
HT-29
  growth at 10 µM: 99.8%
KM12
  growth at 10 µM: 112%
SW-620
  growth at 10 µM: 101%
SF-268
  growth at 10 µM: 107%
Malme-3M; Homo sapiens, Malme-3M, read-out: Activity
  growth at 10 µM: 117%
SK-MEL-2; Homo sapiens, SK-MEL-2, read-out: Activity
  growth at 10 µM: 92.1%
SK-MEL-5; Homo sapiens, SK-MEL-5, read-out: Activity
  growth at 10 µM: 99.1%
UACC-257; Homo sapiens, UACC-257, read-out: Activity
  growth at 10 µM: 99.5%
UACC-62; Homo sapiens, UACC-62, read-out: Activity
  growth at 10 µM: 99.1%
IGROV-1; Homo sapiens, IGROV-1, read-out: Activity
  growth at 10 µM: 102%
OVCAR-3; Homo sapiens, OVCAR-3, read-out: Activity
  growth at 10 µM: 119%
OVCAR-4; Homo sapiens, OVCAR-4, read-out: Activity
  growth at 10 µM: 105%
OVCAR-5; Homo sapiens, OVCAR-5, read-out: Activity
  growth at 10 µM: 97.3%
OVCAR-8; Homo sapiens, OVCAR-8, read-out: Activity
  growth at 10 µM: 97.2%
NCI/ADR-RES; Homo sapiens, NCI/ADR-RES, read-out: Activity
  growth at 10 µM: 102%
SK-OV-3; Homo sapiens, SK-OV-3, read-out: Activity
  growth at 10 µM: 89.9%
786-0; Homo sapiens, 786-0, read-out: Activity
  growth at 10 µM: 105%
A498; Homo sapiens, A498, read-out: Activity
  growth at 10 µM: 104%
TK-10; Homo sapiens, TK-10, read-out: Activity
  growth at 10 µM: 119%
UO-31; Homo sapiens, UO-31, read-out: Activity
  growth at 10 µM: 79.5%
PC-3; Homo sapiens, PC-3, read-out: Activity
  growth at 10 µM: 95.2%
MCF7; Homo sapiens, MCF7, read-out: Activity
  growth at 10 µM: 75.4%
MDA-MB-231; Homo sapiens, MDA-MB-231, read-out: Activity
  growth at 10 µM: 97.5%
BT-549; Homo sapiens, BT-549, read-out: Activity
  growth at 10 µM: 105%
T47D; Homo sapiens, T47D, read-out: Activity
  growth at 10 µM: 84.5%
MDA-MB-468; Homo sapiens, MDA-MB-468, read-out: Activity
  growth at 10 µM: 89.6%
[1]
  inhibition of growth at 10 µM: 0.2%
